Test results as given in ChEMBL document CHEMBL4513216, “Probing the Open Global Health Chemical Diversity Library for Multistage-Active Starting Points for Next-Generation Antimalarials” (ACS Infect Dis, 2020).

Test: Toxicity liver stage against HepG2, at 10uM
Format: cell-based
Parameters: test concentration 10 uM, cell line HepG2-A16-CD81EGFP
Conditions: human, HepG2-A16-CD81EGFP cells; read-out: INHIBITION
Procedure, shortened: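 Uninfected HepG2-A16-CD81EGFP cells, 3 × 10^3 per well, 1536-well, plated on prespotted compound at 10 μM final, parasite-free screening media added to match infected plates; puromycin 10 μM positive, DMSO 0.5% negative; run in parallel with 48 h PbLuc assay at 37 °C, 5% CO2; viability by CellTiter-Glo luminescence, normalized to controls.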

Point of comparison: `O=C(CNC(=O)c1ccccc1F)NCc1ccccn1`, cytotoxicity at 10 µM -0.575%. Against it:
- Cc1ccsc1C(=O)N1CCCc2c(c(=O)n(C)n2C)C1 — higher, 6.95%
- Cc1ccc(CN2C[C@@H](c3ccccc3)[C@@]3(CCNC3=O)C2)o1 — lower, -119%
- CC(C)n1[nH]c(=O)c2c1NC(=O)CC2c1ccc(S(C)(=O)=O)cc1 (stereo unspecified) — lower, -2.28%
- COc1cccc(S(=O)(=O)N2CCOC(C)(C(N)=O)C2)c1 (stereo unspecified) — higher, 3.08%
- CCc1cc(O)n2nc(C3CCN(C(=O)c4ccccn4)CC3)cc2n1 — higher, 2.29%
- CO[C@@H]1CC[C@@H](N(C)C(=O)c2cn3cc(C)ccc3n2)[C@H]1O — higher, 0.91%
- O=C1CN(C(=O)C2CN(c3ccccc3)CCO2)CCN1 (stereo unspecified) — higher, 1.91%
- Cc1cc(NCCC(=O)NC(C)C)nc(-c2ccncc2)n1 — lower, -6.74%
- O=C(NCc1cnn(-c2ccc(F)cc2F)c1)C1CCCO1 (stereo unspecified) — higher, 8.69%
- CCN(C(=O)Nc1cc(C)on1)C(C)c1cccc(O)c1 (stereo unspecified) — higher, 2.52%
- CN1CCOC(CNCc2c(Cl)nc3ccccn23)C1 (stereo unspecified) — higher, -0.0638%
- CCCN1CCC(C(=O)NCCN(CC)c2ccccc2C)CC1 — higher, 15.7%
- Cc1n[nH]c(C2CN(Cc3csc(C4CCCC4)n3)CCO2)n1 (stereo unspecified) — higher, 12.9%
- CC(=O)NC(C)(C)c1noc(C2(C#N)CCCCC2)n1 — higher, 7.57%
- C=C(C)Cn1ccc2cc(OC)c(F)cc2c1=O — higher, 3.09%
- CCCN1CCC(N2CCN(c3cc(C)nc(C)c3)CC2)CC1 — lower, -11.2%
- CS(=O)(=O)N1CCC[C@H]1c1ncnn1-c1ccc2c(c1)OCO2 — lower, -12.8%
- CSc1cccc(CN2CCC(CCC(=O)NCCN(C)C)CC2)c1 — lower, -11.9%
- Cc1cc(C)nc(CN(C)C(=O)c2cccc(CCC(C)(C)O)c2)c1 — lower, -3.25%
- CCC1C=CCN1C(=O)c1cc(COc2ccccc2OC)[nH]n1 (stereo unspecified) — higher, 2.93%
- Cc1oc(-c2ccoc2)nc1CN1CCCCC1CCc1ccccc1 (stereo unspecified) — lower, -1.48%
- COc1cccn(CC(=O)N2CCCC3(CCCO3)CC2)c1=O (stereo unspecified) — higher, 0.955%
- CC1CCN(S(=O)(=O)c2ccc(C(=O)N3CCSCC3)cc2)CC1 — higher, 9.54%
- CN(CCCc1cnn(C)c1)C(=O)C1COc2ccccc2C1 (stereo unspecified) — lower, -5.91%
- CCc1cc(NCCc2ccc(O)cc2)n2nccc2n1 — lower, -16.3%
- CNc1nc(C2CCCN2C(C)=O)nc2c1CCN(CC1CC1)C2 (stereo unspecified) — higher, -0.361%
- Cn1cnc2c1CCN(Cc1csc(-c3ccc(F)cc3)n1)C2 — lower, -4.78%
- CN1CCN(c2cc(CNC(=O)c3ccsc3)ccn2)CC1 — lower, -7.27%
- Cc1cc(NC(=O)NCC(c2ccccc2)N2CCOCC2)n(C)n1 (stereo unspecified) — lower, -11%
- CCOc1ccc(C#N)cc1NCC(=O)NC1(C#N)CCCC1 — lower, -30.8%
- CC(C)c1nc2c(n1C)CCN(CCCOc1ccc(C#N)cc1)C2 — lower, -12.8%
- CC(C)c1nc2n(n1)CC(NCc1nnc(C3CC3)o1)CC2 (stereo unspecified) — lower, -11.6%
- CCCC(=O)N1CCN(CC(O)COCC)CC1 (stereo unspecified) — lower, -20.6%
- COc1ccc(C(O)CNc2c(C#N)c(=O)n(C)c(=O)n2C)cc1 (stereo unspecified) — lower, -7.34%
- COc1ccc(C(C)NC(=O)NCCCn2cncn2)cc1F (stereo unspecified) — higher, 2.12%
- COc1ccc(CN(C)Cc2nc3c(cnn3C)c(=O)[nH]2)cc1OC — higher, 0.457%
- CC(C)(C)OC(=O)N1CCN(C(=O)c2sccc2C2CC2)CC1 — higher, 2.38%
- CCN(CCNC(=O)c1ccccc1Br)C1CC1 — higher, 3.32%
- CCCS(=O)(=O)N1C[C@@H]2CN(Cc3cccs3)CCO[C@@H]2C1 — lower, -145%
- Cn1cccc1C(=O)N1CCC2(CCCN2c2ncccn2)CC1 — higher, 6.07%
- O=C(c1cccnc1)N1CCOC2(COCCN(c3cncnc3)C2)C1 (stereo unspecified) — higher, 4.53%
- O=C(c1ccncc1F)N1CCc2ncnc(C3CC3)c2CC1 — lower, -78.4%
- CCc1ncnc2c1CCN(Cc1nccs1)CC2 — higher, 6.56%
- O=C1N(CC2CC2)CCC12CCN(c1ncccn1)CC2 — higher, 3.77%
- Cc1ccc(N2CC[C@@H]3CN(Cc4cccc(C)n4)C[C@@H]3C2)nn1 — higher, 6.34%
